ChEMBL document CHEMBL1154645, “Aza-peptidyl Michael acceptor and epoxide inhibitors--potent and selective inhibitors of Schistosoma mansoni and Ixodes ricinus legumains (asparaginyl endopeptidases)” (J Med Chem, 2009)

Legend:
[1] = Inhibition of Schistosoma mansoni asparaginyl endopeptidase
In short: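 Recombinant S. mansoni legumain zymogen expressed in Pichia pastoris and activated before use. Assay buffer was 0.1 M citrate-phosphate with 4 mM DTT at pH 6.8, with under 1% DMSO. The substrate was Cbz-Ala-Ala-[…]-AMC at a final 10 μM, and activity was read as AMC release.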

Legumain-like protease = biological target: T1, Legumain-like protease (Ixodes ricinus, UniProt Q6PRC7); experiment: Inhibition of Ixodes ricinus asparaginyl endopeptidases
T1 sequence (Q6PRC7 whole entry): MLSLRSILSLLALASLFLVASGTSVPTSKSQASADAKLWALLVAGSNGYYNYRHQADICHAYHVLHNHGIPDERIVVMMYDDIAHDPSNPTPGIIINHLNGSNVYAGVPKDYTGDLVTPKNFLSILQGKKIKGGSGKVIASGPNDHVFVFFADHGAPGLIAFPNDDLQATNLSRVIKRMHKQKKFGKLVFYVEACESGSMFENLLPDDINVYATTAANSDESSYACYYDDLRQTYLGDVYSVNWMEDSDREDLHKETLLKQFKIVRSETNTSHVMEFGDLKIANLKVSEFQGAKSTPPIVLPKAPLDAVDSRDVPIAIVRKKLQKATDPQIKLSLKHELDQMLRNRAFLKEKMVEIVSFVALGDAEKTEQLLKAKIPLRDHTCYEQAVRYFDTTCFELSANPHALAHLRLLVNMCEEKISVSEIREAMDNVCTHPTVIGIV
In short: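 Recombinant I. ricinus legumain zymogen expressed in Pichia pastoris, then activated. Substrate: Cbz-Ala-Ala-[…]-AMC at 10 μM final, with fluorogenic AMC release as the read-out.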

Row | SMILES | IC50 ([1]; read-out: IC50) | IC50 (Legumain-like protease; read-out: IC50) | IC50 [1] | IC50 (Legumain-like protease)
1 | C[C@H](NC(=O)[C@@H](C)NC(=O)N1CCCCC1)C(=O)NN(CC(N)=O)C(=O)/C=C/C(=O)NCCc1ccccc1 | 750 nM | 400 nM | – | –
2 | C[C@H](NC(=O)[C@@H](C)NC(=O)N1CCNCC1)C(=O)NN(CC(N)=O)C(=O)/C=C/C(=O)OCc1ccccc1 | 250 nM | 13 nM | – | –
3 | C[C@H](NC(=O)[C@H](C)NC(=O)N1CCOCC1)C(=O)NN(CC(N)=O)C(=O)OCc1ccccc1 | – | – | Not Active | Not Active
4 | C[C@H](NC(=O)N1CCOCC1)C(=O)NN(CC(N)=O)C(=O)/C=C/C(=O)NCc1ccco1 | – | – | Not Active | Not Active
5 | C=C/C=C(\C)CNC(=O)N(CC(N)=O)NC(=O)[C@H](C)NC(=O)N1CCN(C(=O)OCc2ccccc2)CC1 | – | – | Not Active | Not Active
6 | C[C@H](NC(=O)[C@@H](C)NC(=O)N1CCNCC1)C(=O)NN(CC(N)=O)C(=O)/C=C/C(=O)N(C)Cc1cccc2ccccc12 | 40 nM | 3.8 nM | – | –
7 | C[C@H](NC(=O)[C@@H](C)NC(=O)N1CCNCC1)C(=O)NN(CC(N)=O)C(=O)/C=C/C(=O)N(Cc1ccccc1)Cc1ccccc1 | 90 nM | 31 nM | – | –
8 | C[C@H](NC(=O)[C@H](C)NC(=O)N1CCCCC1)C(=O)NN(CC(N)=O)C(=O)/C=C/C(=O)N(Cc1ccccc1)Cc1ccccc1 | 80 nM | 17 nM | – | –
9 | C[C@H](NC(=O)[C@@H](C)NC(=O)N1CCN(C(=O)OC(C)(C)C)CC1)C(=O)NN(CC(N)=O)C(=O)/C=C/C(=O)OCc1ccccc1 | 45 nM | 7.5 nM | – | –
10 | C[C@H](NC(=O)[C@@H](C)NC(=O)N1CCN(C(=O)OC(C)(C)C)CC1)C(=O)NN(CC(N)=O)C(=O)/C=C/C(=O)N(C)Cc1cccc2ccccc12 | 58 nM | 20 nM | – | –
11 | CCOC(=O)/C=C/C(=O)N(CC(N)=O)NC(=O)[C@H](C)NC(=O)[C@@H](C)NC(=O)N1CCN(C(=O)OCc2ccccc2)CC1 | – | 0.14 nM | – | –
12 | CC(C)[C@H](NC(=O)[C@@H](C)NC(=O)OCc1ccccc1)C(=O)NN(CC(N)=O)C(=O)/C=C/C(=O)NCc1cccc2ccccc12 | 1050 nM | 350 nM | – | –
13 | CCOC(=O)/C=C/C(=O)N(CC(N)=O)NC(=O)[C@@H](NC(=O)[C@@H](C)NC(=O)OCc1ccccc1)C(C)C | 100 nM | 65 nM | – | –
14 | C[C@H](NC(=O)N1CCN(C(=O)OCc2ccccc2)CC1)C(=O)NN(CC(N)=O)C(=O)/C=C/C(=O)N1CCc2ccccc2C1 | 750 nM | 800 nM | – | –
15 | C[C@H](NC(=O)[C@@H](C)NC(=O)N1CCOCC1)C(=O)NN(CC(N)=O)C(=O)/C=C/C(=O)N(Cc1cccc2ccccc12)Cc1cccc2ccccc12 | 45 nM | 3.3 nM | – | –
16 | C[C@H](NC(=O)N1CCN(C(=O)OCc2ccccc2)CC1)C(=O)NN(CC(N)=O)C(=O)/C=C/C(=O)N1CCCc2ccccc21 | 750 nM | 850 nM | – | –
17 | C[C@H](NC(=O)N1CCOCC1)C(=O)NN(CC(N)=O)C(=O)/C=C/C(=O)NC1CC1 | – | – | Not Active | Not Active
18 | C[C@H](NC(=O)N1CCOCC1)C(=O)NN(CC(N)=O)C(=O)Nc1cccc2ccccc12 | – | – | Not Active | Not Active
19 | C[C@H](NC(=O)N1CCOCC1)C(=O)NN(CC(N)=O)C(=O)/C=C/C(=O)N1CCc2ccccc2C1 | 750 nM | 600 nM | – | –
20 | CCOC(=O)/C=C/C(=O)N(CC(N)=O)NC(=O)[C@H](C)NC(=O)[C@@H](C)NC(=O)N1CCCCC1 | 80 nM | 15 nM | – | –
21 | C[C@H](NC(=O)N1CCOCC1)C(=O)NN(CC(N)=O)C(=O)CCc1ccccc1 | – | – | Not Active | Not Active
22 | C[C@H](NC(=O)[C@@H](C)NC(=O)N1CCN(C(=O)OC(C)(C)C)CC1)C(=O)NN(CC(N)=O)C(=O)/C=C/C(=O)N(Cc1ccccc1)Cc1ccccc1 | 45 nM | 30 nM | – | –
23 | CCOC(=O)/C=C/C(=O)N(CC(N)=O)NC(=O)OC(C)(C)C | > 2000 nM | 750 nM | – | –
24 | CCOC(=O)/C=C/C(=O)N(CC(N)=O)NC(=O)[C@H](C)NC(=O)[C@@H](C)NC(=O)N1CCN(C(=O)OC(C)(C)C)CC1 | 80 nM | 8.5 nM | – | –
25 | CC(C)(C)OC(=O)NN(CC(N)=O)C(=O)/C=C/C(=O)NCC1CCCCC1 | – | – | Not Active | Not Active

Row | SMILES | IC50 ([1]; read-out: IC50) | IC50 (Legumain-like protease; read-out: IC50) | IC50 [1] | IC50 (Legumain-like protease)
26 | C[C@H](NC(=O)N1CCOCC1)C(=O)NN(CC(N)=O)C(=O)/C=C/C(=O)NCCCc1ccccc1 | > 2000 nM | – | – | Not Active
27 | CC(C)(C)OC(=O)NN(CC(N)=O)C(=O)/C=C/C(=O)NCCCc1ccccc1 | – | – | Not Active | Not Active
28 | CCOC(=O)/C=C/C(=O)N(CC(N)=O)NC(=O)[C@@H](NC(=O)[C@@H](C)NC(=O)OCc1ccccc1)[C@@H](C)CC | 280 nM | 0.52 nM | – | –
29 | C[C@H](NC(=O)N1CCCCC1)C(=O)NN(CC(N)=O)C(=O)Nc1ccccc1Oc1ccccc1 | – | – | Not Active | Not Active
30 | C[C@H](NC(=O)[C@@H](C)NC(=O)N1CCOCC1)C(=O)NN(CC(N)=O)C(=O)/C=C/C(=O)N1CCc2ccccc2C1 | 103 nM | 65 nM | – | –
31 | C[C@H](NC(=O)N1CCCCC1)C(=O)NN(CC(N)=O)C(=O)/C=C/C(=O)N1CCc2ccccc2C1 | 600 nM | 150 nM | – | –
32 | CCOC(=O)/C=C/C(=O)N(CC(N)=O)NC(=O)[C@H](C)NC(=O)[C@@H](C)NC(=O)N1CCNCC1 | 300 nM | 8.5 nM | – | –
33 | CCOC(=O)/C=C/C(=O)N(CC(N)=O)NC(=O)[C@H](C)NC(=O)[C@@H](C)NC(=O)N1CCOCC1 | 101 nM | 0.23 nM | – | –
34 | C[C@H](NC(=O)[C@@H](C)NC(=O)N1CCN(C(=O)OCc2ccccc2)CC1)C(=O)NN(CC(N)=O)C(=O)/C=C/C(=O)N(C)Cc1cccc2ccccc12 | 70 nM | 0.35 nM | – | –
35 | C[C@H](NC(=O)[C@@H](C)NC(=O)N1CCN(C(=O)OCc2ccccc2)CC1)C(=O)NN(CC(N)=O)C(=O)/C=C/C(=O)N(Cc1cccc2ccccc12)Cc1cccc2ccccc12 | 50 nM | 0.37 nM | – | –
36 | CC(C)[C@H](NC(=O)[C@@H](C)NC(=O)OCc1ccccc1)C(=O)NN(CC(N)=O)C(=O)/C=C/C(=O)N1CCCc2ccccc21 | 138 nM | 13 nM | – | –
37 | COc1ccc(CNC(=O)/C=C/C(=O)N(CC(N)=O)NC(=O)[C@H](C)NC(=O)N2CCOCC2)cc1OC | > 2000 nM | > 2000 nM | – | –
38 | C[C@H](NC(=O)[C@@H](C)NC(=O)N1CCN(C(=O)OC(C)(C)C)CC1)C(=O)NN(CC(N)=O)C(=O)/C=C/C(=O)N(Cc1cccc2ccccc12)Cc1cccc2ccccc12 | 68 nM | 5 nM | – | –
39 | C[C@H](NC(=O)[C@@H](C)NC(=O)N1CCOCC1)C(=O)NN(CC(N)=O)C(=O)[C@H]1O[C@H]1C(=O)N(Cc1ccccc1)Cc1ccccc1 | – | – | Not Active | Not Active
40 | CC(C)(C)OC(=O)NN(CC(N)=O)C(=O)/C=C/C(=O)NCc1ccccc1 | – | – | Not Active | Not Active
41 | C[C@H](NC(=O)[C@H](C)NC(=O)N1CCCCC1)C(=O)NN(CC(N)=O)C(=O)/C=C/C(=O)N(Cc1cccc2ccccc12)Cc1cccc2ccccc12 (relative stereo) | 57 nM | 8 nM | – | –
42 | C[C@H](NC(=O)[C@@H](C)NC(=O)N1CCNCC1)C(=O)NN(CC(N)=O)C(=O)/C=C/C(=O)N(Cc1cccc2ccccc12)Cc1cccc2ccccc12 (relative stereo) | 70 nM | 2.6 nM | – | –
43 | CC(NC(=O)N1CCCCC1)C(=O)N[C@@H](C)C(=O)NN(CC(N)=O)C(=O)[C@H]1O[C@@H]1C(=O)N(Cc1ccccc1)Cc1ccccc1 (single isomer, unassigned) | 72 nM | 12 nM | – | –
44 | CC(NC(=O)N1CCCCC1)C(=O)N[C@@H](C)C(=O)NN(CC(N)=O)C(=O)[C@H]1O[C@@H]1C(=O)NCc1cccc2ccccc12 (single isomer, unassigned) | 160 nM | 8.5 nM | – | –
45 | CC(NC(=O)N1CCN(C(=O)OC(C)(C)C)CC1)C(=O)N[C@@H](C)C(=O)NN(CC(N)=O)C(=O)[C@H]1O[C@@H]1C(=O)N(Cc1ccccc1)Cc1ccccc1 (single isomer, unassigned) | 80 nM | 270 nM | – | –
46 | CCOC(=O)[C@H]1O[C@@H]1C(=O)N(CC(N)=O)NC(=O)[C@H](C)NC(=O)C(C)NC(=O)N1CCCCC1 (single isomer, unassigned) | 220 nM | 30 nM | – | –
47 | CC(NC(=O)N1CCOCC1)C(=O)N[C@@H](C)C(=O)NN(CC(N)=O)C(=O)[C@H]1O[C@@H]1C(=O)NCc1cccc2ccccc12 (single isomer, unassigned) | 60 nM | 6 nM | – | –
48 | CC(NC(=O)N1CCOCC1)C(=O)N[C@@H](C)C(=O)NN(CC(N)=O)C(=O)[C@H]1O[C@@H]1C(=O)N(Cc1ccccc1)Cc1ccccc1 (single isomer, unassigned) | 90 nM | 1.7 nM | – | –
49 | CC(NC(=O)N1CCNCC1)C(=O)N[C@@H](C)C(=O)NN(CC(N)=O)C(=O)[C@H]1O[C@@H]1C(=O)N(Cc1ccccc1)Cc1ccccc1 (single isomer, unassigned) | 150 nM | 11 nM | – | –
